Bioassay records from PubChem.
Yeast life ext: extends the lifespan of yeast; AID 775; S. cerevisiae growth with nicotinamide, OD615; deaD strain in restrictive glucose medium; inhibition of the nicotinamide effect, % at 10 µM; 130,000 tested, 0.68% active;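 active = inhibition above a set limit, placed 3 SD over the median of all compounds, cut at about 26% in these data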
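Assay system: engineered S. cerevisiae DeaD replicative-lifespan strain, galactose-grown log-phase cells; medium: restrictive CSMM-D dextrose medium; also added: nicotinamide, 1.5 mM, co-present with compound; schedule: 48 h compound exposure at 30 °C, humidified; detection: absorbance at 615 nm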
Yeast growth inh: reduces growth of yeast BB579 in restrictive medium; inhibition, % at 10 µM; 140,000 tested, 0.51% active; S. cerevisiae BB579 growth, OD615, 48 h; AID 804;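 active = inhibition above a set limit, 3 SD over the mean compound inhibition, cut at about 44% in these data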
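System: DeaD yeast strain BB579; buffer or medium: CSMM-D dextrose restrictive medium; technique: OD at 615 nm; schedule: 4 h cell preincubation, 48 h compound exposure, 30 °C humidified; doses: single 10 µM dose; controls: amphotericin B 10 µg/mL, positive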
PostGolgi yeast: growth inhibition of a yeast mutant, post-Golgi transport screen. post-Golgi transport phenotypic cell assay. inhibition, % at 10 µM. 98,000 tested, 0.9% active. AID 739;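 note: yeast cells grown in 1536-well plates; yeast grown about 18 h at 30C before absorbance read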
PostGolgi ctrl: inhibits growth of the yeast control strain | efflux-deficient yeast background strain, growth absorbance A615, 16 h | inhibition, % at 10 µM | 98,000 tested, 5% active
A number is an active result; n = inactive; x = no result shown. Many of the other results were omitted from the sample, so hits are more common in it than they were. Cut-off read from the data, not from the text of the source, unless noted: active = inhibition above about 30%; inactive = the rest.

SMILES	Yeast life ext	Yeast growth inh	PostGolgi yeast	PostGolgi ctrl
CN1C(=O)/C(=C\c2ccccc2)Sc2ccc(C(=O)N3CCN(c4ccccn4)CC3)cc21	n	n	n	32
CS(=O)(=O)c1nc(-c2cccs2)cc(C(F)(F)F)n1	52.5	n	n	54.8
Cc1ccc(OC(=O)C2c3ccccc3Oc3ccccc32)cc1C	n	n	x	x
CC1CN(c2nn3c(=O)c4ccccc4nc3c3ccccc23)CC(C)O1 (centres undefined)	n	n	n	n
O=c1nc(NC2CCCC2)ccn1Cc1cccc(Br)c1	n	n	n	50
CC(=O)N1N=C(c2cccc([N+](=O)[O-])c2)OC1c1ccc(Cl)cc1Cl (centres undefined)	n	n	n	34
CC1CCN(CC(O)COC2CCC(C(C)(C)C)CC2)CC1 (centres undefined)	n	n	97	98
O=c1[nH]c(=O)n(C2CCCCCC2)c(O)c1C=NCc1ccc(F)cc1	n	n	n	50
Cc1ccc(C(=O)OC2OC(=O)C(Cl)=C2N2CCOCC2)cc1 (centres undefined)	n	n	x	x
COc1cc(NC(=O)c2cccs2)c(C(=O)OCC(=O)NC(C)c2ccccc2)cc1OC (centres undefined)	n	n	n	30
CCCn1c(Nc2nc3ccccc3n2C)nc2ccccc21	n	90	n	n
CC1CCCCC1n1c(=S)[nH]c2ccccc2c1=O (centres undefined)	n	n	n	53
CCc1ccc(/C=C/C(=O)c2ccc(S(=O)(=O)N(C)C)cc2)cc1	n	n	x	x
CCc1nc(SCC(=O)N2c3ccccc3CC2C)c2c(C)c(C)sc2n1 (centres undefined)	n	n	n	33
O=C(N1CCOCC1)C1(c2ccccc2)CCCCC1	n	n	n	42
COC(=O)c1cc(NC(=O)C2COc3ccccc3O2)ccc1Cl (centres undefined)	n	n	n	30
Cc1nnc(SCC(=O)NC(C)(C)C)n1C1CCCCC1	n	n	x	x
COn1c(SCC(N)=O)nc2ccccc2c1=O	n	n	n	n
CCN(CC)C(=S)SCC(=O)NC12CC3CC(CC(C3)C1)C2	n	n	x	x
COCCNC(=O)C(c1ccc(C)o1)N(C(=O)c1snc(C(N)=O)c1N)c1cc(C)cc(C)c1 (centres undefined)	n	n	n	n
COc1cc(NS(=O)(=O)c2ccc(NC(=O)c3ccco3)cc2)nc(OC)n1	n	n	n	35.5
CCOc1ccc(C(=O)Nc2ccccc2N2CCOCC2)cc1	n	n	n	33
O=C(NC(c1ccc(Cl)cc1)c1cc(Cl)c2cccnc2c1O)c1cccnc1 (centres undefined)	n	n	x	x
O=C(O)C1C(c2ccccc2)C(C(=O)OCCCO)C1c1ccccc1 (centres undefined)	n	n	n	n
O=C(CN1N=C(c2ccc(Cl)cc2)CCC1=O)NCc1cccnc1	n	n	x	x
SMILES	Yeast life ext	Yeast growth inh	PostGolgi yeast	PostGolgi ctrl
O=C(O)CSc1ccc2ccccc2n1	n	n	n	n
COc1cc2c(C(=O)O)c(C)n(CC(C)C)c2c2ccccc12	n	n	n	33
CC(CCc1ccccc1)NC(=O)CN1CCN(Cc2ccccc2)C1=O (centres undefined)	n	n	n	33
CSCCC(NC(=O)c1ccccc1)C(=O)OCC(=O)Nc1ccc(C)c(Cl)c1 (centres undefined)	n	n	n	31
Cc1ccccc1CS(=O)(=O)c1nnc([C@H](CC(C)C)NC(=O)OC(C)(C)C)o1	n	n	41.1	44.7
O=C(Nc1ccc2c(c1)C(=O)N(c1ccccc1)C2=O)C1CCCO1 (centres undefined)	x	n	x	x
Cc1ccc2[nH]c(O)c(N=NC(=O)C3CC3c3ccccc3)c2c1Br (centres undefined)	n	n	x	x
CCn1c(-c2ccccc2Cl)nn(CC(=O)Nc2ccc(OC)cc2)c1=S	n	n	n	n
CCC(=O)NC(=S)NNC(=O)c1ccc(OC)cc1	n	n	n	n
CCOC(=O)N/C(N)=N/c1nc2ccccc2s1	n	n	n	33
N#CC1=C(N)c2ccccc2CC12CCCCC2	n	n	n	39
CCOC(=O)C1CCN(C(c2cc3ccc(C)c(C)c3[nH]c2=O)c2nnnn2C2CCCCC2)CC1 (centres undefined)	n	n	n	n
Cc1ccccc1NC(=O)c1nc[nH]c1C(=O)NCc1ccccc1	n	n	n	53
O=C1CC(N2CCN(c3ccc(S(=O)(=O)N4CCCC4)cc3)CC2)C(=O)N1c1ccc(F)cc1 (centres undefined)	n	n	n	n
CC(C)CN1C(=O)c2ccc(NC(=O)c3ccccc3F)cc2C1=O	n	n	n	33
CCNC(=O)C(=O)NCC1OCCCN1S(=O)(=O)c1cccs1 (centres undefined)	n	n	x	x
O=c1[nH]cnc2c1sc1nc3c(c(-c4ccc(Cl)cc4)c12)CCC3	n	n	n	n
O=S(=O)(c1ccc(OCC(O)CN2CCN(c3ccccc3O)CC2)cc1)N1CCOCC1 (centres undefined)	n	n	n	45
COc1ccccc1NC(C#N)c1ccccc1OCc1ccccc1 (centres undefined)	30	n	x	x
CCN1CCCC1CNC(=O)C(=O)Nc1ccccc1OC (centres undefined)	n	n	n	n
C=CCn1c(COc2ccccc2F)nnc1SCCN1C(=O)c2ccccc2C1=O	n	n	x	x
Clc1cccc(-c2cc3nc4c(c(N5CCNCC5)n3n2)CCCC4)c1	x	n	x	x
COc1cc(/C=C/C(=O)c2ccc(Cl)s2)cc(OC)c1O	n	n	n	45
O=C(Nc1ccc(N2CCN(C(=O)c3ccco3)CC2)c(Cl)c1)c1c(F)c(F)c(F)c(F)c1F	n	n	n	63
O=C(NC(=S)N1CCCCC1)C12CC3CC(CC(C3)C1)C2	n	n	n	33
SMILES	Yeast life ext	Yeast growth inh	PostGolgi yeast	PostGolgi ctrl
CCOc1ccccc1CNC(=O)CCN1C(=O)COc2ccccc21	n	n	n	44
C=CCn1c(N)c(C(=O)Nc2cccc(C)c2)c2nc3ccccc3nc21	n	n	n	35.0
O=C(N1CCN(c2ccc(F)cc2)CC1)C1(c2cccs2)CCOCC1	n	n	x	x
CCCc1nc(SCC(=O)N2CCCc3ccccc32)c2c(=O)n(C)c(=O)n(C)c2n1	n	n	49	37
O=C1OCCC1Sc1nc(-c2ccccc2)cs1 (centres undefined)	n	n	n	n
CC(C)COc1ccc(-c2cc(C(=O)NN)[nH]n2)cc1	n	n	x	x
CCOC(=O)Cc1csc(NC(=O)c2c(O)c3ccccc3n(CC(C)C)c2=O)n1	69.2	n	n	32.1
Cc1cc(C)c2c(c1)SC1=NC(c3ccccc3)(C(F)(F)F)NC(=O)N12 (centres undefined)	n	n	n	43
O=C(CNC(=O)c1ccc(S(=O)(=O)N2CCCC2)cc1)N/N=C/c1c(Cl)cccc1Cl	n	n	x	x
COCCCNC(=S)N(Cc1cccnc1)Cc1ccc(OC)c(OC)c1	n	n	x	x
O=C(Cn1nnc2c(cnn2-c2ccccc2)c1=O)N1CCN(c2ccccc2F)CC1	n	n	n	36.6
O=C(CCC(=O)Nc1ccccc1)NNC(=O)C(c1ccccc1)c1ccccc1	n	n	x	x
CS(=O)(=O)N1CCC(C(=O)Nc2ccc3c(c2)OCCO3)CC1	n	n	n	n
O=C(COc1cccc2cccnc12)N1CCc2ccccc2C1	n	n	n	n
O=C(CN1C(=O)C2C3C=CC(C3)C2C1=O)N1CC=C(c2ccccc2)CC1 (centres undefined)	n	n	n	31
